These results are taken from paper PMC12464261 (Scientific Reports, 2025).

Series [1] is described as follows: Toxicokinetic / pharmacokinetic study of insulin injection in Beagle dogs. The class given is in vivo, Beagle dogs (Canis lupus familiaris). Particulars: subcutaneous, across all doses (0.5, 1, 1.5 IU/kg vs Lantus 1.5 IU/kg), Fig. 5.
For series [2], the system named is type 1 diabetic rats. In kind it is in vivo, NOD rats. The procedure, abridged: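 […]. […] Single dose: overnight fast, then tail-vein glucose by glucometer at 1, 2, 4 and 6 h. Multiple dose: daily injections, glucose at 2, 4 and 6 h post-injection. Triplicate measurements, means reported.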

Series [3] has as its target T1, insulin receptor isoform A (IR-A) (Homo sapiens, UniProt P06213). The experiment in a line: Insulin receptor phosphorylation assay. The class given is cell-based. As to conditions: CHO cells expressing insulin receptor; phospho-specific ELISA; Fig. 6A. The procedure, abridged:
(§1)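 CHO cells expressing IR isoforms A and B were cultured in DMEM with 10% FBS and 1% penicillin-streptomycin, then serum-starved. Cells were exposed to insulin at 0.1, 1 or 10 nM for 5, 15 or 30 min. Lysates were applied to anti-phosphotyrosine-coated wells and detected with an HRP-conjugated secondary antibody. Receptor phosphorylation was quantified from absorbance.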
(In general: In an ELISA, binding on a coated surface is turned into a signal by an enzyme label.)

The target of series [4] is T2, insulin receptor isoform B (IR-B) (Homo sapiens, UniProt P06213). The experiment in a line: Insulin receptor phosphorylation assay. In kind it is cell-based. As to conditions: CHO cells expressing insulin receptor; phospho-specific ELISA; Fig. 6B. The procedure, abridged: as §1
Series [5] concerns the target T1, insulin receptor isoform A (IR-A). Put plainly: Insulin receptor binding assay. As to conditions: CHO cell lysates, [125I]-labeled insulin competition; Fig. 6C. The procedure, abridged: (§2)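 CHO cells expressing insulin receptor isoforms A and B were grown in DMEM with 10% FBS and 1% penicillin-streptomycin, then serum-starved. Cell lysates were incubated with [125I]-insulin with or without excess unlabeled competitor. Bound and free tracer were separated by gel filtration and radioactivity was counted per fraction. IC50 values came from competitive binding curves.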

Series [6] has as its target T2, insulin receptor isoform B (IR-B). The experiment in a line: Insulin receptor binding assay. Particulars: CHO cell lysates, [125I]-labeled insulin competition; Fig. 6D. The gist of the method: as §2
Series [7] deals with insulin-like growth factor 1 receptor (IGF-1R) (Homo sapiens, UniProt P08069). Put plainly: IGF-1R binding assay. Particulars: H19-7/IGF-1R cell line, [125I]-labeled IGF competition; Fig. 6E.
For series [8], the system named is animals. Put plainly: In vivo immunogenicity studies in animals. As to conditions: no details given.
Series [9] concerns the target insulin lisargine (human). Put plainly: crystal structure.
The target in series [10] is insulin lisargine (human). Put plainly: crystal structure. The source holds these as a separate data set.

Where two headings read alike, the source gives them in different places.

T2 sequence (P06213 28-758 limits assumed): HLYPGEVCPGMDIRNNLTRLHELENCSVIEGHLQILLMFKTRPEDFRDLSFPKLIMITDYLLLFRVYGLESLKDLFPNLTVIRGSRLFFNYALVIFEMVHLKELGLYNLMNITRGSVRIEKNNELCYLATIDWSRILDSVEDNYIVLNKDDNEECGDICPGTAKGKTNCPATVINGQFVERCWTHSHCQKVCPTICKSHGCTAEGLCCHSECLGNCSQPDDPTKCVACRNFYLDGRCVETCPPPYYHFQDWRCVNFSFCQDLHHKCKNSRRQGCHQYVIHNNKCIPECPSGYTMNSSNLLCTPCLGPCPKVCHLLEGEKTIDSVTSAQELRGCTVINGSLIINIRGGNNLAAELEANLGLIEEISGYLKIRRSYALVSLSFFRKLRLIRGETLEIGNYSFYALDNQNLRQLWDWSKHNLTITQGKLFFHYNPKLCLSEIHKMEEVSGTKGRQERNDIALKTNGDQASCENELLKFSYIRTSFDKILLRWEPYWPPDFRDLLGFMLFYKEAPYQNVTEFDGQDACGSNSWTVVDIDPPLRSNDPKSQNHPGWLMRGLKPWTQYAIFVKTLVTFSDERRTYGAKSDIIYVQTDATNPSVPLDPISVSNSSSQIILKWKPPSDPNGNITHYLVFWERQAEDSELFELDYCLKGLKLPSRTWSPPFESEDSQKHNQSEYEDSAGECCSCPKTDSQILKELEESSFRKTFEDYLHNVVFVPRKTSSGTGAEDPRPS
T2 sequence (P06213 763-1382 limits assumed): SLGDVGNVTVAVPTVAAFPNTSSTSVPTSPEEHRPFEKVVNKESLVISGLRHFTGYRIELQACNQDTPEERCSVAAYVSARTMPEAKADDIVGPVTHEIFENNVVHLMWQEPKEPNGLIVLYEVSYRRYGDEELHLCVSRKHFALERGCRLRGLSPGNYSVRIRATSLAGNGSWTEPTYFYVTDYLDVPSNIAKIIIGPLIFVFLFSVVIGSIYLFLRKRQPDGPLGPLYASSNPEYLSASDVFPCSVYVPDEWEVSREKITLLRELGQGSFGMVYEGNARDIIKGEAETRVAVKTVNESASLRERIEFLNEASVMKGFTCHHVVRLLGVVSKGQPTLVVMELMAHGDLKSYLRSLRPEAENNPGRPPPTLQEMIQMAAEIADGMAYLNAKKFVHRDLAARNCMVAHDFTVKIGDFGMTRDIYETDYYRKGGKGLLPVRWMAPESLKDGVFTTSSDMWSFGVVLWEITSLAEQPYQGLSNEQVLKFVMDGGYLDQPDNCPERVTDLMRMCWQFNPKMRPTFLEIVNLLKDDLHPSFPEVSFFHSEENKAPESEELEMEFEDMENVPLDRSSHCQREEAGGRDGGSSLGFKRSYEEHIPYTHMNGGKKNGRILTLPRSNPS
T1 sequence (P06213 28-1370 isoform P06213-2 limits assumed): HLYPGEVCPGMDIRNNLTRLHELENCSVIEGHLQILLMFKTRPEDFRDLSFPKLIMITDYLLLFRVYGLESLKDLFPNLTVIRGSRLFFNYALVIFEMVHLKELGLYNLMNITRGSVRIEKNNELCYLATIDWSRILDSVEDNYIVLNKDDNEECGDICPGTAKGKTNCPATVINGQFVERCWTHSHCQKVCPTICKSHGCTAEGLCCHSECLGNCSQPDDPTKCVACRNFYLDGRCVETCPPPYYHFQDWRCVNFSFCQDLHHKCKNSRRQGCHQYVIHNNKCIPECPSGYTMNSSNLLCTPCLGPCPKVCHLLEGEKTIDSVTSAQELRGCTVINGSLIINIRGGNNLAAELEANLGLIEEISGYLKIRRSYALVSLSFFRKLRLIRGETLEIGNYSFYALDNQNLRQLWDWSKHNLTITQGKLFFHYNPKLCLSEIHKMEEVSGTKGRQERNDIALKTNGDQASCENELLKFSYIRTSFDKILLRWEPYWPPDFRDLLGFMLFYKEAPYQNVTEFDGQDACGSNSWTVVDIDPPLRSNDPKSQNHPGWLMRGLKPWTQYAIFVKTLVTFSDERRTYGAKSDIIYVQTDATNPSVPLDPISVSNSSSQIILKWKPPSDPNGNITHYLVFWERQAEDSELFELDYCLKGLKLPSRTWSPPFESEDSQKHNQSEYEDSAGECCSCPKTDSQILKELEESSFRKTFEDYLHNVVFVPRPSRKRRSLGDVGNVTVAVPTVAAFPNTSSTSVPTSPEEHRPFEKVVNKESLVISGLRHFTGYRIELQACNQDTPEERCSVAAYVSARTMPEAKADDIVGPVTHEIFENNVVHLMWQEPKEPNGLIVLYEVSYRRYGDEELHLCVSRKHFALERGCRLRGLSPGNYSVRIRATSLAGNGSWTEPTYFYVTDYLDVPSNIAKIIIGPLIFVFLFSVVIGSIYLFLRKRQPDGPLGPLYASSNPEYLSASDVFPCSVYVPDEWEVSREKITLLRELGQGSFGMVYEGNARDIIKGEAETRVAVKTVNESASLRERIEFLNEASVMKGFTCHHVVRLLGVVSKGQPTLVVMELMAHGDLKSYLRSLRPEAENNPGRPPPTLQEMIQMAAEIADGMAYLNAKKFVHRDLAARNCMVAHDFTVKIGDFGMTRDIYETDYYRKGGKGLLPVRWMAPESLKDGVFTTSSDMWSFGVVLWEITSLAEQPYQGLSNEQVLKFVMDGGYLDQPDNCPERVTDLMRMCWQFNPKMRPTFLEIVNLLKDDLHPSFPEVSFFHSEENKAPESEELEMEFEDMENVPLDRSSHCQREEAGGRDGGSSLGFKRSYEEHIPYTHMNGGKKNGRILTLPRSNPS
T1 sequence (P06213 763-1382 limits assumed): as the sequence (P06213 763-1382 limits assumed) above
Sequence of insulin-like growth factor 1 receptor (IGF-1R) (P08069 31-736 limits assumed): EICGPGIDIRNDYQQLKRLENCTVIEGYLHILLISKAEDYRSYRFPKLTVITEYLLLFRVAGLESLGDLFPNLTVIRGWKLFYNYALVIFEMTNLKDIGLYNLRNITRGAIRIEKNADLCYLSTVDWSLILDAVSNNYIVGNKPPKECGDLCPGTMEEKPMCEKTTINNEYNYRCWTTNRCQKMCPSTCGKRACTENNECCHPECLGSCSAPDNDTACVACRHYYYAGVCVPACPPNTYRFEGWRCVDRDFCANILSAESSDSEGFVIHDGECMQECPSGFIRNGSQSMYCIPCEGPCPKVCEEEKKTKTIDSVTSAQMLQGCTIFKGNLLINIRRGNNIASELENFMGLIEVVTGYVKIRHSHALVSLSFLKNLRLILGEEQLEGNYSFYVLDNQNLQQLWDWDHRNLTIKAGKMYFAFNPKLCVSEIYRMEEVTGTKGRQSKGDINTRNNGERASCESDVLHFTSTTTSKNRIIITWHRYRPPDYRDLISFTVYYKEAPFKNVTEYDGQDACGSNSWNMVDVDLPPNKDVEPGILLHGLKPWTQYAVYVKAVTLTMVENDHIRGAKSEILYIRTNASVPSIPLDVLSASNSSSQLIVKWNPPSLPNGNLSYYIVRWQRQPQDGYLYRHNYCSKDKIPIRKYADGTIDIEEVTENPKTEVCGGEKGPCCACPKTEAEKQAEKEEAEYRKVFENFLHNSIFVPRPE
Sequence of insulin-like growth factor 1 receptor (IGF-1R) (P08069 741-1367 limits assumed): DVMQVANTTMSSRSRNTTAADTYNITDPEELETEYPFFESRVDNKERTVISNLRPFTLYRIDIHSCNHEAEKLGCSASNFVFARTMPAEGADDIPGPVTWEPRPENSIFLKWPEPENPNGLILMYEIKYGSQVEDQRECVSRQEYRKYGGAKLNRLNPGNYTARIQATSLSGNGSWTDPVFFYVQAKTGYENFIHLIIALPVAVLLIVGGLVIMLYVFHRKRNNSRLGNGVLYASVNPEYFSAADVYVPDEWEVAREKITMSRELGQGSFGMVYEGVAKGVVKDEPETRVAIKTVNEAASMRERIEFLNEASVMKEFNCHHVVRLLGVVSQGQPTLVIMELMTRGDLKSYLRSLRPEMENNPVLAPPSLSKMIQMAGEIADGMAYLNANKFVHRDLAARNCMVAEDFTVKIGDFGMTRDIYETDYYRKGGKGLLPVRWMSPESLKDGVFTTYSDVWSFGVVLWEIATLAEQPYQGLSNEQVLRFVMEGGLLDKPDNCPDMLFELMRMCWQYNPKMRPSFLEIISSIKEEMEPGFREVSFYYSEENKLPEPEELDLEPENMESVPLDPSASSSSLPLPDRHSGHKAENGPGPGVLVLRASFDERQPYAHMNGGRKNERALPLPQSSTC

As to insulin lisargine, the “plasma insulin concentrations compared with Lantus (insulin glargine)” value in series [1] is “no significant differences”. Besides, the “glucose-lowering effect compared with glargine” value in series [2] (5 IU/kg (abstract)) is on record as “significantly outperformed glargine”. Besides, the “blood glucose levels compared with solvent control, multiple-dose” value in [2] (daily administration, at 2, 4 and 6 h post-administration, Fig. 4B) was “significant reductions”. For the same substance, the “glucose-lowering effects compared with Aspart Insulin” value in series [2] (equivalent dose of 5 IU/kg, single-dose and multiple-dose studies) is “comparable to the clinical drug Aspart Insulin”. The “time of most pronounced glucose-lowering effect, multiple-dose” value in [2] (multiple-dose, 5 IU/kg group, Fig. 4B) is 4 h. Moreover, in [2] (multiple-dose, 10 IU/kg, Fig. 4B), the “time of peak glucose-lowering effect, multiple-dose” value is on record as 6 h. In [2] (single dose (2.5, 5, 10 IU/kg), at 1, 2, 4 and 6 h post-administration, Fig. 4A), the “blood glucose levels compared with solvent control, single-dose” value is given as “statistically significant reductions”. The “time point of most pronounced glucose-lowering effect, single-dose” value in series [2] (single dose, Fig. 4A) turned out to be 4 h. For the same substance, the “IR-A phosphorylation levels compared with Lantus” value in [3] was “no significant differences”. Further, the “IR-B phosphorylation levels compared with Lantus” value in series [4] is “no significant differences”. Further, in series [5], the “binding affinity to IR-A compared with Lantus” value is “comparable binding affinities”. Also, the “binding affinity to IR-B compared with Lantus” value in [6] is given as “comparable binding affinities”. Also, the “IGF-1R binding affinity / IC50 compared with Lantus (insulin glargine)” value in series [7] is “no significant differences in binding affinity or IC50 values”. For the same substance, the immunogenicity in animals entry in series [8] is “favorable safety profile”.

As for insulin lisargine (ligand), the stoichiometry N (in general, the number of molecules, sites or subunits per partner or assembly) came out at 2 in [9] and 6 in [10].
